Series [1] has as its system Rattus norvegicus. Description: Antiallodynic activity against CFA-induced Sprague-Dawley rat inflammatory pain model assessed as reduction in paw withdrawal threshold at 17.8 mg/kg measured after 5 hrs. Format: functional, organism-based. The method in brief:
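Adult male Sprague-Dawley rats (230–280 g, n=6/group); 0.1 ml CFA injected into right hind paw. Compounds i.p. (1–2 ml/kg) in 20% DMSO/10% emulphor/saline; AS2717638 in 30% propylene glycol vehicle. Mechanical paw withdrawal threshold (cut-off 26 g) measured every 30 min after single dose; two-way ANOVA, mean ± SEM.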

The target of series [2] is T1, Lysophosphatidic acid receptor 5 (Homo sapiens, UniProt Q9H1C0). Description: Agonist activity at human LPA5 receptor expressed in RH7777 cells assessed as calcium mobilization incubated for 15 mins by FLIPR method. It is filed as functional, cell-based. The method in brief: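 RH7777 cells stably expressing hLPA5, plated 20,000/well in 0.2% FBS medium 18–20 h, loaded 45 min at 37 °C with Calcium 5 dye in HBSS/20 mM HEPES/2.5 mM probenecid pH 7.4. […] Duplicates.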
T1 sequence (Q9H1C0 whole entry): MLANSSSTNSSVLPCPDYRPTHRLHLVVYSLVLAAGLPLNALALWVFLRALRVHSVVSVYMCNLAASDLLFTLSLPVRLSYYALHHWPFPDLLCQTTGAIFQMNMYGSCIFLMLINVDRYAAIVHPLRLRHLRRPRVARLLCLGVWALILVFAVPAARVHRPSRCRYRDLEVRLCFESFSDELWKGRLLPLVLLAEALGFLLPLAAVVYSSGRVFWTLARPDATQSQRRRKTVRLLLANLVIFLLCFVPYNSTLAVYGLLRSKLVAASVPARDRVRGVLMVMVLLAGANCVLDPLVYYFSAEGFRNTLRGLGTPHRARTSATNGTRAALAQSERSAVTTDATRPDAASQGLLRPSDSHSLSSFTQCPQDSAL

A short description of series [3]: Aqueous solubility of compound at pH 7.4. Format: physicochemical. The following applies: aqueous medium. The method, boiled down:
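Kinetic solubility: 20 mM DMSO stock diluted into PBS (1 mM KH2PO4, 3 mM Na2HPO4, 155 mM NaCl) to a target of 400 μM; triplicates quantified by LC-MS/MS against matrix-matched standards.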

Series [4] is described as follows: Drug concentration in Sprague-Dawley rat brain at 17.8 mg/kg, ip measured after 30 mins by LC-MS/MS analysis. The following applies: read-out: Ct. Format: ADME, organism-based. The method, boiled down: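 Male Sprague-Dawley rats (258–277 g) given 17.8 mg/kg i.p. in 5% Cremophor/5% ethanol/saline; at 30 min two rats anesthetized with isoflurane, cardiac blood taken, PBS-perfused; brains homogenized 1:4 (w/v) in 25% isopropanol and quantified by LC-MS/MS.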

Series [5] concerns the target Lysophosphatidic acid receptor 1 (Homo sapiens) (UniProt Q92633). Description: Antagonist activity at human LPA1 receptor expressed in CHO cells assessed as inhibition of LPA-induced calcium mobilization at 10 uM incubated for 15 mins by FLIPR analysis relative to control. Format: functional, cell-based. The method in brief: (§1)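 Calcium mobilization in CHO cells overexpressing LPA1, LPA2 or LPA3, run by a contract lab under its own protocols; compounds tested at single 10 μM.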

Series [6] has as its system Rattus norvegicus. Description: Antiallodynic activity in CCI surgery neuropathic pain induced Sprague-Dawley rat neuropathic pain model assessed as reversal of hypersensitivity condition at 17.8 mg/kg, ip measured after 10 days. It is filed as functional. The following applies: time 10 day. The method, boiled down:
(§2)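 Adult male Sprague-Dawley rats (230–280 g, n=6/group) given CCI under i.p. ketamine 75 mg/kg/xylazine 5 mg/kg: four chromic gut ligatures about 1 mm apart on the right sciatic nerve. Drug given i.p. (1–2 ml/kg) in 20% DMSO/10% emulphor/saline. Mechanical paw withdrawal threshold measured every 30 min (26 g cutoff). Reported as mean ± SEM, two-way ANOVA.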

In series [7] the target is T1, Lysophosphatidic acid receptor 5. Description: Antagonist activity at human LPA5 receptor expressed in RH7777 cells assessed as inhibition of EC80 concentration of hexadecyl LPA-induced calcium mobilization incubated for 15 mins by FLIPR method relative to hexadecyl LPA. The following applies: filed as antagonist. It is filed as functional, cell-based.
For series [8], the system named is Rattus norvegicus. Nature of the series: Antiallodynic activity in CCI surgery-induced Sprague-Dawley rat neuropathic pain model assessed as reduction in paw withdrawal threshold at 17.8 mg/kg, ip measured after 5 hrs. Format: functional. Also on record: scale not given: the % may be the effect or the level left. The method, boiled down:
as §2

The target of series [9] is T2, Lysophosphatidic acid receptor 3 (Homo sapiens) (UniProt Q9UBY5).
T2 sequence (whole entry): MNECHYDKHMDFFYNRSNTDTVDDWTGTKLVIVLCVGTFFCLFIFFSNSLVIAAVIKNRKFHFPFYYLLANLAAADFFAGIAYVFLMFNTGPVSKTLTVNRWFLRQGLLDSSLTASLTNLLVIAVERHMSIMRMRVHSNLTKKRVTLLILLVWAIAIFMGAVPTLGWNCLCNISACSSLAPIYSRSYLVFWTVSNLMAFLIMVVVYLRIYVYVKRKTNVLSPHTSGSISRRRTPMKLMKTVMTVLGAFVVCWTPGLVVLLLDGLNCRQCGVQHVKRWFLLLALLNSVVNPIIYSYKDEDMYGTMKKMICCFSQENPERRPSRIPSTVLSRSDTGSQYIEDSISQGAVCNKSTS
Nature of the series: Antagonist activity at human LPA3 receptor expressed in CHO cells assessed as inhibition of LPA-induced calcium mobilization at 10 uM incubated for 15 mins by FLIPR analysis relative to control. It is filed as functional, cell-based. The method, boiled down:
as §1

Series [10] can be described thus: Effect on locomotory activity in opioid-induced hyperalgesia Sprague-Dawley rat model at 17.8 mg/kg, ip measured for 60 mins by infrared motion-sensor analysis. It is filed as toxicity, organism-based. The note with it: in vivo, 1 h. The method, boiled down:
(§3)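 Handled ≥3 days; rats pretreated 60 min with vehicle or 17.8 mg/kg i.p., then placed in activity chambers and locomotion recorded for 60 min.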

The test system of series [11] is Rattus norvegicus. Nature of the series: Antinociceptive activity against in opioid-induced hyperalgesia Sprague-Dawley rat model assessed as reduction in mechanical hyperalgesia induced hypersensitivity at 5.6 to 17.8 mg/kg, ip and measured after 5 hrs. It is filed as functional, organism-based. The note with it: dose 5.6-17.8 mg/kg. The method in brief:
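Opioid-induced hyperalgesia: after baselines on D−1 and D0, rats given four s.c. fentanyl injections of 0.06 mg/kg at 15 min intervals (0.24 mg/kg total); paw withdrawal thresholds tested after i.p. drug on days 1–2 post-fentanyl.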

Series [12] addresses T1, Lysophosphatidic acid receptor 5. Nature of the series: Antagonist activity at human LPA5 receptor expressed in RH7777 cells assessed as inhibition of EC80 concentration of hexadecyl LPA-induced calcium mobilization incubated for 15 mins by FLIPR method. It is filed as functional, cell-based.
Series [13] can be described thus: Apparent permeability across apical to basolateral side in MDCK-MDR1 cells incubated for 90 mins by LC-MS/MS analysis. The following applies: dog, mdck-mdr1, 1.5 h. It is filed as ADME, cell-based, Canis lupus familiaris. The method in brief:
(§4)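 MDCK-MDR1 cells (passage 5) grown 3 days on Transwell polycarbonate inserts; transport buffer HBSS/10 mM HEPES/0.25% BSA pH 7.4, 30 min preincubation 37 °C with TEER check. 10 μM test article added apical (A-to-B) or basolateral (B-to-A); receiver sampled at 30, 60, 90 min, LC-MS/MS. Papp = (dQ/dt)/(A·Ci); efflux ratio B-to-A/A-to-B. Atenolol, propranolol, digoxin references.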

The target of series [14] is T1, Lysophosphatidic acid receptor 5. Description: Antagonist activity at human LPA5 receptor expressed in RH7777 cells assessed as inhibition of EC80 concentration of LPA-induced cAMP accumulation preincubated for 30 mins followed by Eu-cAMP tracer addition and measured after 1 hr by TR-FRET assay relative to hexadecyl LPA. The note with it: filed as antagonist. It is filed as functional, cell-based. The method, boiled down: (§5)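 hLPA5-RH7777 cells, switched to 0.2% FBS medium 20 h prior, lifted with versene, 2,000 cells/well in HBSS/5 mM HEPES/0.1% BSA/0.5 mM IBMX pH 7.4. Compound dilutions with hexadecyl LPA 16:0 EC80 (300 nM) plus forskolin, 30 min room temperature; LANCE Ultra Eu-cAMP tracer/ULight-anti-cAMP 1 h; TR-FRET 665 nm converted to cAMP via standard curve. Three-parameter logistic IC50; ≥3 experiments in duplicate.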

The subject of series [15] is Rattus norvegicus. Description: Antiallodynic activity in CCI surgery neuropathic pain induced ip dosed Sprague-Dawley rat hyperalgesia model assessed as reduction in mechanical allodynia by measuring reduction in paw threshold measured after 10 days. The note with it: dose 3.2-17.8 mg/kg, time 10.0 day. Format: functional, organism-based. The method in brief: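 Male Sprague-Dawley rats (n=6), ketamine/xylazine anesthesia; four chromic gut ligatures ~1 mm apart around the right sciatic nerve. Drugs i.p. in DMSO/emulphor/saline (AS2717638 in propylene glycol vehicle), single or cumulative dosing with paw withdrawal threshold (cut-off 26 g) measured every 30 min.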

In series [16] the target is T1, Lysophosphatidic acid receptor 5. Nature of the series: Antagonist activity at human LPA5 receptor expressed in RH7777 cells assessed as inhibition of EC80 concentration of LPA-induced cAMP accumulation preincubated for 30 mins followed by Eu-cAMP tracer addition and measured after 1 hr by TR-FRET assay. Format: functional, cell-based. The method, boiled down: as §5

Series [17] deals with Lysophosphatidic acid receptor 2 (Homo sapiens) (UniProt Q9HBW0). Nature of the series: Antagonist activity at human LPA2 receptor expressed in CHO cells assessed as inhibition of LPA-induced calcium mobilization at 10 uM incubated for 15 mins by FLIPR analysis relative to control. Format: functional, cell-based. The method in brief: as §1
Lysophosphatidic acid receptor 2 (Homo sapiens), sequence (Q9HBW0 whole entry): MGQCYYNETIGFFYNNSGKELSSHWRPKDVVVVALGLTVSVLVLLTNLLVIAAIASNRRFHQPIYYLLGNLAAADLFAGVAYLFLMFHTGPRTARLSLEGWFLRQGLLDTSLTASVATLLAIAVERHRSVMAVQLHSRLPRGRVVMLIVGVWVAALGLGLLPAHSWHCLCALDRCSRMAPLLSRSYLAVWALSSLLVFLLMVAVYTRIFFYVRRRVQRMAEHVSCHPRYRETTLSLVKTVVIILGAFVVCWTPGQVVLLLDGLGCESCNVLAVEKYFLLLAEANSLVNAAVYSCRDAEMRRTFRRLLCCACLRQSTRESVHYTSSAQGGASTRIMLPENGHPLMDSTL
Series [18] is described as follows: Effect on locomotory activity in CCI surgery-neuropathic pain induced Sprague-Dawley rat model at 17.8 mg/kg, ip measured for 60 mins by infrared motion-sensor analysis. It is filed as toxicity, organism-based. The following applies: in vivo, 1 h. The method, boiled down:
as §3

A short description of series [19]: Substrate activity at P-glycoprotein (unknown origin) in MDCK-MDR1 cells assessed as efflux ratio of apparent permeability across basolateral to apical over apical to basolateral side measured after 90 mins by LC-MS/MS analysis. It is filed as ADME, cell-based, Canis lupus familiaris. The note with it: dog, mdck-mdr1, 1.5 h. The method in brief: as §4
Series [20] deals with Lysophosphatidic acid receptor 4 (Homo sapiens) (UniProt Q99677). Nature of the series: Antagonist activity at human LPA4 receptor expressed in CHO cells assessed as inhibition of LPA-induced calcium accumulation preincubated for 30 mins followed by Eu-cAMP tracer addition and measured after 1 hr by TR-FRET assay relative to hexadecyl LPA. It is filed as functional, cell-based.
Lysophosphatidic acid receptor 4 (Homo sapiens), sequence (Q99677 whole entry): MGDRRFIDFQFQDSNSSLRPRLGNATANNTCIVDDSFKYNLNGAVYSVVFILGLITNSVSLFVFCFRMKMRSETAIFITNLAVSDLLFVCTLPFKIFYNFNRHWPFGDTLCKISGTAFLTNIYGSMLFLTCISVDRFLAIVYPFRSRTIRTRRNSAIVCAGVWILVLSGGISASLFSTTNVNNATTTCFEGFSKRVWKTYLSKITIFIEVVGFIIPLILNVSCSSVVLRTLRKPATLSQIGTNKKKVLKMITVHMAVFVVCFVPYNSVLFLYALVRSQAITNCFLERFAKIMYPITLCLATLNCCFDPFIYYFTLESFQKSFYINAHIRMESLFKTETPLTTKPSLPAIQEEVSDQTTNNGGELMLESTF

In brackets after ≈: the same amount, converted by molar mass. Activity calls are given as the source filed them.

Lysophosphatidic acid receptor 1 (Homo sapiens), sequence (Q92633 whole entry): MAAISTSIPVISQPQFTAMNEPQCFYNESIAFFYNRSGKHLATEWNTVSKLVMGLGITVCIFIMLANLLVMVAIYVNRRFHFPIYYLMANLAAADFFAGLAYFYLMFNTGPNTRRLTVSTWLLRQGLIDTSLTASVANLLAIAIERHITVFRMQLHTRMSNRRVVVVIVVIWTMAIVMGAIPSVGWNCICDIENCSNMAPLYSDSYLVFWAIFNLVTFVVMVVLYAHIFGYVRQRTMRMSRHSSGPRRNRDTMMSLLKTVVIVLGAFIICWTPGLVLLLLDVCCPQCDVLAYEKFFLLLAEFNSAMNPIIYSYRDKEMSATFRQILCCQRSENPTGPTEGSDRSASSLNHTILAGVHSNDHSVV

As for `C#CC1CCN(C(=O)c2cn(-c3ccc4scc(C)c4c3)c(=O)c3cc(OC)c(OC)cc23)CC1`, the outcome in series [1] and in series [11] was Active. Moreover, the outcome in series [2] was inactive. The same molecule showed a solubility (kinetic) in series [3] of 19.5 µM (≈ 9.49 µg/mL). The concentration at 0.5 h in series [4] was found to be 652 ng/mL. Also, the inhibition in [5] is less than 50%; in series [7], 107%; in [9], less than 50%; in series [14] it was 100%; in series [17], less than 50%; in [20], less than 50%. The Activity was 100% in series [6]; 100% in series [8]; “Non-Toxic” in [10]; “Dose-Dependent Effect” in [15]; “Non-Toxic” in series [18]. Also, the IC50 in series [12] is 32 nM; in [16] it was 350 nM. Moreover, the Papp in series [13] is recorded as 31.1 10^-6 cm/s. In addition, in series [19], the Ratio is given as 1.2.

The values above are taken from ChEMBL document CHEMBL5352427, “Isoquinolone derivatives as lysophosphatidic acid receptor 5 (LPA5) antagonists: Investigation of structure-activity relationships, ADME properties and analgesic effects” (Eur J Med Chem, 2022).
